{"data": "Measurements gathered from unrelated publications", "mode": "inhibitor", "MET": "Hepatocyte growth factor receptor (MET, Homo sapiens, UniProt P08581)", "MET M1250T": "Hepatocyte growth factor receptor (MET, Homo sapiens, UniProt P08581, M1250T)", "note": "Each line is one published result; the experiments were not run side by side."}
{"SMILES": "C=CC(=O)Nc1cc(Nc2nccc(Nc3cc(Cl)c(F)cc3C(C)(C)O)n2)c(OC)cc1N1CC[C@@H](N(C)C)C1", "target": "MET", "read-out": "enzyme activity", "tested at": "1 µM", "inhibition [%]": 30}
{"SMILES": "CNc1cc(Oc2cc(C(=O)Nc3cc(N4CCN(C)CC4)cc(C(F)(F)F)c3)ccc2C)ncn1", "target": "MET", "read-out": "target engagement in cells", "technique": "chemoproteomics", "cell line": "Huh-7", "tested at": "1 µM", "inhibition [%]": -18.4}
{"SMILES": "CNC(=O)c1cc(Oc2ccc(NC(=O)Nc3ccc(Cl)c(C(F)(F)F)c3)cc2)ccn1", "target": "MET", "read-out": "enzyme activity", "tested at": "0.3 µM", "inhibition [%]": -22}
{"SMILES": "CC/C(=N\\NC(=O)NCc1cccc(O)c1)c1ccc(O)c(C)c1O", "target": "MET M1250T", "read-out": "enzyme activity", "tested at": "0.1 µM", "inhibition [%]": -0.2}
{"SMILES": "CNC(=O)c1cc2c(Oc3ccc(NC(=O)C4(C(=O)Nc5ccc(F)cc5)CC4)cc3)ccnc2cc1OC", "target": "MET M1250T", "read-out": "enzyme activity", "technique": "radiometric", "tested at": "1 µM", "inhibition [%]": 99}
{"SMILES": "CNc1cccc2cc(C(=O)Nc3ccc(C(=O)O)cc3)c(=O)[nH]c12", "target": "MET", "read-out": "enzyme activity", "tested at": "10 µM", "inhibition [%]": 1.4}
{"SMILES": "CS(=O)(=O)Nc1cccc(-c2csc(NC(=O)CSc3nc4nccnc4c(=O)n3CCc3ccccc3)n2)c1", "target": "MET", "read-out": "enzyme activity", "tested at": "10 µM", "inhibition [%]": 1}
{"SMILES": "COc1cc2ncnc(Nc3ccc(Oc4ccccc4)c(C)c3C)c2cc1OC", "target": "MET M1250T", "read-out": "enzyme activity", "tested at": "1 µM", "inhibition [%]": -2}
{"SMILES": "COc1cc2nccc(Oc3ccc(NC(=O)c4c5n(n(-c6ccc(F)cc6)c4=O)CCCC5)cc3)c2cc1OC", "target": "MET", "read-out": "enzyme activity", "tested at": "0.1 µM", "inhibition [%]": 98}
{"SMILES": "CN(C)C1CCN(CC#Cc2nn(C3CCCC3)c3nc(NCc4ccccc4)ncc23)C1 (centres unmarked)", "target": "MET", "read-out": "enzyme activity", "technique": "FRET", "tested at": "0.1 µM", "inhibition [%]": 6}
{"SMILES": "COc1cc2ncnc(Nc3ccc(Oc4ccccc4)cc3C)c2cc1OC", "target": "MET M1250T", "read-out": "enzyme activity", "tested at": "1 µM", "inhibition [%]": -1}
